Assay results from ChEMBL document CHEMBL2062411, “Structure-activity relationship study of selective excitatory amino acid transporter subtype 1 (EAAT1) inhibitor 2-amino-4-(4-methoxyphenyl)-7-(naphthalen-1-yl)-5-oxo-5,6,7,8-tetrahydro-4H-chromene-3-carbonitrile (UCPH-101) and absolute configurational assignment using infrared and vibrational …” (J Med Chem, 2012).
pIC50: −log10 of the molar value. One block for each compound: values may come before it.

Assays:
Format in all cases: cell-based
[1] = molecular target: Excitatory amino acid transporter 1 (Homo sapiens, UniProt P43003); assay: Inhibition of human EAAT1 expressed in HEK293 cells assessed as inhibition of 3[H]-D-Aspartate uptake after 6 mins by scintillation counting method; settings: for pIC50: read-out: IC50; for IC50: read-out: pIC50 (converted)
Method in brief: (§1)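 HEK293 cell lines expressing EAAT1, EAAT2 or EAAT3 were cultured and assayed for [³H]-D-aspartate uptake, following an earlier published protocol. Inhibition is reported as IC50 in μM, with pIC50 ± SEM.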

[2] = molecular target: Excitatory amino acid transporter 2 (Homo sapiens, UniProt P43004); assay: Inhibition of human EAAT2 expressed in HEK293 cells assessed as inhibition of 3[H]-D-Aspartate uptake after 6 mins by scintillation counting method; method in brief: as §1
[3] = molecular target: T1, Excitatory amino acid transporter 3 (Homo sapiens, UniProt P43005); assay: Inhibition of human EAAT3 expressed in HEK293 cells assessed as inhibition of 3[H]-D-Aspartate uptake after 6 mins by scintillation counting method; method in brief: as §1
T1 sequence (P43005 whole entry): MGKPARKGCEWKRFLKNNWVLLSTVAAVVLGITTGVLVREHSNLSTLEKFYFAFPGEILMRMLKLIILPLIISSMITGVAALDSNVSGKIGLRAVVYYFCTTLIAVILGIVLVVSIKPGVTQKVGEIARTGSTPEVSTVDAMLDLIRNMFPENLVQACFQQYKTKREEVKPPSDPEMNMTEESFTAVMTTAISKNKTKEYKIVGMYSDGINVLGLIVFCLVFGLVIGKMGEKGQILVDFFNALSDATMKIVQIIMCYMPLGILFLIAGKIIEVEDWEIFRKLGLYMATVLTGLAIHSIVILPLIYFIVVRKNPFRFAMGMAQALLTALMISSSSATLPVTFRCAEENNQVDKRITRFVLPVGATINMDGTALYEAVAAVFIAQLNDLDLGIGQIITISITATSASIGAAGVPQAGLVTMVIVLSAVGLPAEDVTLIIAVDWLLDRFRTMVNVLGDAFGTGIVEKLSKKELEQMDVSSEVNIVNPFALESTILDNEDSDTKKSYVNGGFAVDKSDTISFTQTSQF

Sequence of Excitatory amino acid transporter 2 (P43004 whole entry): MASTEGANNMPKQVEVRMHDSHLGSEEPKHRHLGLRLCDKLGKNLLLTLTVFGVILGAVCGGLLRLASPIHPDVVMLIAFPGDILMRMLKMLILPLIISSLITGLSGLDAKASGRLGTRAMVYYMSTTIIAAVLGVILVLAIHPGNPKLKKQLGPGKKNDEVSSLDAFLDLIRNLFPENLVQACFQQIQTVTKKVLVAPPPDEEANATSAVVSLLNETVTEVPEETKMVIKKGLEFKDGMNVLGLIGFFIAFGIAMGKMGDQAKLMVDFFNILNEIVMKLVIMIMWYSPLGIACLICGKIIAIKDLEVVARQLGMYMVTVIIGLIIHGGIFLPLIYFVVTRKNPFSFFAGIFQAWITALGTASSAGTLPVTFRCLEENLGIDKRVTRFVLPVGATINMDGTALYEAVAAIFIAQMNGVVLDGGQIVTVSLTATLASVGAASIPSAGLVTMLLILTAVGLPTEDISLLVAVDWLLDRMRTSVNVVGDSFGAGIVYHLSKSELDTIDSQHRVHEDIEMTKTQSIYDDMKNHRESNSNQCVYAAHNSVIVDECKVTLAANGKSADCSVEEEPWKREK
Sequence of Excitatory amino acid transporter 1 (P43003 whole entry): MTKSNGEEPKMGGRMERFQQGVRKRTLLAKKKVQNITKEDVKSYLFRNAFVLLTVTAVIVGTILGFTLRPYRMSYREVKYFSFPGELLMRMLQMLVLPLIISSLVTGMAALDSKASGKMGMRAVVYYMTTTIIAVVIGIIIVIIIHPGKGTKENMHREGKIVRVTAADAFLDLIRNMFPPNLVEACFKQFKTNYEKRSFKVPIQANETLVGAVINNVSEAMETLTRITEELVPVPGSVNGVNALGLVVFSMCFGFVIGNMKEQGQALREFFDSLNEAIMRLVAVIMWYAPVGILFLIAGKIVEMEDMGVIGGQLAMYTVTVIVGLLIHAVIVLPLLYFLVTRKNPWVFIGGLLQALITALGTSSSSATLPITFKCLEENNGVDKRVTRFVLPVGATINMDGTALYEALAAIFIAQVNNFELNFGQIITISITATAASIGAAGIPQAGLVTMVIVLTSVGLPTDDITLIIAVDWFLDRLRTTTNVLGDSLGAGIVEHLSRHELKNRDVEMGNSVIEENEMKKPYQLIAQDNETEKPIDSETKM

Compound: C[C@@H](c1ccccc1)N1CC(=O)C2=C(C1)OC(N)=C(C#N)[C@@H]2c1ccccc1
IC50 [1]: > 316 µM | pIC50 [2]: < 3.52 | pIC50 [3]: < 3.52

Compound: CC1(C)C(C#N)=C(N)OC2=C1C(=O)CC(c1ccccc1)C2 (stereo unspecified)
pIC50 [1]: < 3.52

Compound: N#CC1=C(N)OC2=C(C(=O)CN(Cc3ccccc3)C2)C1c1ccccc1 (stereo unspecified)
IC50 [1]: 16.2 µM | pIC50 [2]: < 3.52 | pIC50 [3]: < 3.52

Compound: N#CC1=C(N)OC2=C(C(=O)OC(c3ccccc3)C2)C1c1ccccc1 (stereo unspecified)
pIC50 [1]: < 3.52

Compound: N#CC1=C(N)OC2=C(C(=O)CC(c3ccccc3)C2)C1c1ccccc1 (stereo unspecified)
pIC50 [1]: 5.41

Compound: CC1C(C#N)=C(N)OC2=C1C(=O)CC(c1cccc3ccccc13)C2 (stereo unspecified)
pIC50 [1]: 6.38

Compound: C[C@@H](c1ccccc1)N1CC(=O)C2=C(C1)OC(N)=C(C#N)[C@H]2c1ccccc1
IC50 [1]: 5.25 µM | pIC50 [2]: < 3.52 | pIC50 [3]: < 3.52

The remaining lines, values ahead:

pIC50 [1]: < 3.52
Compound: N#CC1=C(N)OC2=C(C(=O)NC(c3ccccc3)C2)C1c1ccccc1 (stereo unspecified)

IC50 [1]: > 100 µM | pIC50 [2]: < 4.00 | pIC50 [3]: < 4.00
Compound: N#CC1=C(N)OC2=C(C(=O)CN(c3ccccc3)C2)C1c1ccccc1 (stereo unspecified)

IC50 [1]: 3.72 µM | pIC50 [2]: < 3.52 | pIC50 [3]: < 3.52
Compound: C[C@H](c1ccccc1)N1CC(=O)C2=C(C1)OC(N)=C(C#N)[C@H]2c1ccccc1

IC50 [1]: > 316 µM | pIC50 [2]: < 3.52 | pIC50 [3]: < 3.52
Compound: C[C@H](c1ccccc1)N1CC(=O)C2=C(C1)OC(N)=C(C#N)[C@@H]2c1ccccc1

IC50 [1]: > 100 µM | pIC50 [2]: < 4.00 | pIC50 [3]: < 4.00
Compound: N#CC1=C(N)OC2=C(C(=O)CN(C(=O)c3ccccc3)C2)C1c1ccccc1 (stereo unspecified)
